# NLRP3 yeast inh = NALP3 inflammasome inhibitors in reconstituted yeast, primary screen, luminescence, uHTS; Yeast reconstituted NLRP3/ASC/caspase-1, beta-gal luminescence, 24 h; 330,000 compounds, 0.39% hits; inhibition, % at 10 µM;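 active = inhibition of 50% or more; inactive = inhibition below 50%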;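 note: plate controls were induced DMSO wells for no effect and uninduced yeast grown without galactose for full effect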
# ATG4B inh = ATG4B protease inhibitors, primary screen, biochemical, fluorescence, uHTS. Cysteine protease ATG4B (Homo sapiens), Q9Y4P1. ATG4B cleavage of LC3-PLA2, NBD-HPC fluorescence, 1 h. inhibition, % at 8.33 µM. 340,000 compounds, 0.51% hits. AID 504462, 2011; in the data active = inhibition above about 40%
# UCH37 DUB inh = inhibitors of human UCH37 deubiquitinase, primary screen, biochemical, Ub-AMC cleavage, fluorescence; Ubiquitin carboxyl-terminal hydrolase isozyme L5 (Homo sapiens), Q9Y5K5; purified proteasome/UCH37; inhibition, % (no concentration beside the values); 330,000 compounds, 0.33% hits; AID 588478, 2011;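 active = mean inhibition over replicate wells above about 20%, limit read from the data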;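 note: 0% = compound-free wells with enzyme and 100% = wells lacking proteasome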
# Target sequence (Q9Y5K5 whole entry, looked up): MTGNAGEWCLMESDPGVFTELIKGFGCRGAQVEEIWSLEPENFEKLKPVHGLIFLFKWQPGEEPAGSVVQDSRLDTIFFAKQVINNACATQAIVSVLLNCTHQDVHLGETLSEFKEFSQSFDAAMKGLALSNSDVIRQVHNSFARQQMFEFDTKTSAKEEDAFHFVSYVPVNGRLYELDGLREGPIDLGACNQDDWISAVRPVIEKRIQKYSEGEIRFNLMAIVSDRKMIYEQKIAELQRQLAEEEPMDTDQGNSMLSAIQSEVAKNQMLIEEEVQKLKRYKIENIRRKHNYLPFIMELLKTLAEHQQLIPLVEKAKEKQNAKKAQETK
#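 Material: Human UCH37 enzyme supplied as purified proteasome complex | Schedule: 30 min preincubation with enzyme, 25 min cleavage at room temperature | Detection: AMC fluorescence 355/460 nm | Measure: % inhibition of Ub-AMC cleavage fluorescence | Controls: Wells without proteasome as full block, compound-free enzyme plus substrate as uninhibited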
# ALR inh = inhibitors of human ALR sulfhydryl oxidase, primary screen, biochemical, H2O2 detection, HRP-luminol luminescence, single point; purified ALR, DTT oxidation; inhibition, % (test concentration not listed); FAD-linked sulfhydryl oxidase ALR (Homo sapiens), P55789; 290,000 compounds, 3.8% hits; AID 485317, 2010;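 active = mean replicate inhibition above about 79%, with every replicate also reaching it, limit read from the data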
# Calb FLC = C. albicans growth inhibition with fluconazole, primary screen, CaCi-2 strain, Alamar Blue fluorescence | C. albicans CaCi-2 + fluconazole, 48 h | growth inhibition, % (concentration not given with the values) | 300,000 compounds, 0.57% hits;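 active = growth inhibition above about 58% in most replicates, limit read from the data, passing the limit was not always enough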;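 note: all wells also contain fluconazole at 8 µg/ml as a sub-toxic cotreatment; 0% = median of DMSO wells and 100% = median of geldanamycin control wells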
# NALP1 yeast inh = NALP1 inflammasome inhibitors in reconstituted yeast, colorimetric, S. cerevisiae, triplicate retest. AID 2071, 2009. inhibition, % at 10 µM. S. cerevisiae NALP1/ASC/caspase-1 growth, X-gal OD620, 72 h. 280,000 compounds, 0.61% hits; in the data active = inhibition mostly above about 24%, no sharp cut-off; inactive = mostly below about 32%
# Numbers without * were called inactive; . = no result shown. Compounds with a hit are over-represented: about 4.8% of the library has one in this group of screens.
SMILES,NLRP3 yeast inh,ATG4B inh,UCH37 DUB inh,ALR inh,Calb FLC,NALP1 yeast inh
CN(C)CCCNc1cc(C(C)(C)C)nc2c(-c3ccccc3)cnn12,-3.5,1.0,-35.5,99.0*,25.1,6.4
COc1ccc(NC(=O)CSc2nncs2)cc1S(N)(=O)=O,-0.2,-11.6,1.1,-2.8,-4.1,-1.8
CC(=O)Nc1cccc(NC(=O)CSc2nc(=O)n(CCCN3CCOCC3)c3c2CCC3)c1,10.5,1.6,3.4,98.1*,5.3,.
Cc1ccc(C(C)C)c(OCc2ccc(C(=O)NN=Cc3ccc(O)c(O)c3)cc2)c1,.,.,-11.8,.,.,.
Cc1cccc(NC(=S)NCCC(C)C)c1,27.9,8.5,4.9,92.0*,-16.3,19.4
Nc1nonc1-n1nnc(C(=O)NN=Cc2cccc(F)c2)c1-c1ccccc1,.,.,5.2,.,.,.
Cc1ccccc1Nc1ncccc1C(=O)N1CCOCC1,-5.2,0.4,-0.3,-3.6,108.7*,15.4
O=C(/C=C/c1ccc(NC(=O)c2ccccc2-c2ccccc2C(=O)O)cc1)c1ccccc1,1.7,17.5,-11.6,98.4*,98.2*,9.9
CCc1ccc(NC2=NCC(c3ccccc3)S2)cc1 (stereo not given),24.0,13.4,6.0,.,-26.5,35.3*
COc1ccccc1CNc1ccc(CNc2ncn[nH]2)cc1,11.4,0.5,1.9,87.2*,-29.5,-10.5
Cc1nc2ccccc2n1CC(=O)NN=Cc1cccs1,.,.,-1.2,.,.,.
Cc1cc(=O)[nH]c(SCC(=O)Nc2ccc(S(=O)(=O)N3CCOCC3)cc2)n1,6.6,-15.5,1.8,.,0.9,-2.6
O=c1[nH]ccc2c(O)cccc12,-0.5,-1.5,-3.8,98.5*,3.9,.
COc1ccc(-c2nc(CS(=O)CC(=O)NC3CCCCC3)c(C)o2)cc1OC (stereo not given),9.8,-3.6,0.0,99.3*,-12.8,18.7
CC(=NO)C(C)/[N+]([O-])=C/c1nc(C)c(C)n1O (stereo not given),.,.,2.4,.,.,.
O=C(NNC(=S)Nc1ccccc1)c1cccc(Br)c1,26.6,11.5,3.5,74.4,19.0,-3.6
CCOC(=O)C1=C(C)N[C@@]2(O)c3ccccc3C(=O)[C@@]12O,9.6,-11.8,18.0,-1.9,8.6,36.9
Cn1cccc1C=Nn1c(-c2ccc(Cl)cc2Cl)n[nH]c1=S,.,.,4.6,.,.,.
N#C/C(=C(/O)COC(=O)c1ccccc1O)c1nc2ccccc2s1,4.2,12.6,.,6.7,83.3*,5.6
Cc1cc(C)c(C(=O)N2CCCC(C(=O)c3cc(F)ccc3F)C2)o1 (stereo not given),7.5,-3.2,0.9,-1.3,0.3,6.4
CC(=O)c1cccc(NC(=O)CSc2nc(=O)n(CCN3CCOCC3)c3c2CCCC3)c1,3.1,-2.2,5.8,-2.4,-3.7,.
C/C(=N/Nc1ccc([N+](=O)[O-])cc1)c1ccc(C)cc1C,15.3,8.1,.,98.2*,-24.9,45.7
Clc1ccc(C2=CSC3=NCCN23)cc1Cl,10.7,-4.5,5.1,96.8*,9.8,21.7
O=C(CSCc1ccccc1Br)NC1CC1,17.1,-6.1,1.1,97.7*,4.2,8.1
O=C(Nc1cccs1)Nc1ccccc1Cl,6.1,2.6,3.4,89.5*,10.8,2.3
SMILES,NLRP3 yeast inh,ATG4B inh,UCH37 DUB inh,ALR inh,Calb FLC,NALP1 yeast inh
COc1ccc(OCC(=O)NNC(=S)NC(=O)C2CC2)cc1,18.2,-5.8,4.0,19.6,13.8,-2.9
Cc1cccc(NC(=S)NN=Cc2cccc(O)c2)c1C,.,.,2.9,.,.,.
CC(=NNC(=O)CCc1ccccc1)c1ccco1,.,.,-1.0,.,.,.
S=c1[nH]nc(-c2ccccn2)n1N=Cc1ccc(-c2ccccc2Cl)o1,.,.,7.9,.,.,.
Cn1cc(C(=O)c2ccc(Cl)cc2Cl)cc1C(=O)NN=C(N)COc1ccc(Cl)cc1Cl,.,.,-1.5,.,.,.
OCC1(CO)COC(c2ccccc2)=N1,-0.1,-3.2,-0.4,-14.7,-9.2,1.7
COc1ccc(NC(=O)NNC(=O)CCc2ccc(O)c(O)c2)cc1OC,-0.3,0.4,.,99.2*,-5.9,1.4
CCC(=O)Nc1ccc(NC(=O)c2ccc3c(c2)OCO3)cc1,12.3,3.2,-2.8,1.1,0.1,-3.0
COc1ccc2nc(NC(=O)Cn3cnc4c(=O)n(C)c(=O)n(C)c43)sc2c1,2.8,-7.8,0.2,.,5.6,-11.1
CCOC(=O)c1c(N2CCN(c3ccccc3)CC2)cc(C)nc1C,21.2,1.5,1.6,96.9*,1.8,16.7

# Bioassay records from PubChem.
